Experimental data reported in ChEMBL document CHEMBL1926642, “Relevance of the C-5 position to schweinfurthin induced cytotoxicity” (2011).

Tests used:
Assay type in all cases: functional
[1] = system: CCRF-CEM; assay: Growth inhibition of human CCRF-CEM cells after 48 hrs by sulforhodamine B assay
[2] = system: MOLT-4; assay: Growth inhibition of human MOLT4 cells after 48 hrs by sulforhodamine B assay; settings: MOLT-4, 48 h
[3] = system: HOP-62; assay: Growth inhibition of human HOP62 cells after 48 hrs by sulforhodamine B assay; settings: HOP-62, 48 h
[4] = system: HOP-92; assay: Growth inhibition of human HOP92 cells after 48 hrs by sulforhodamine B assay; settings: HOP-92, 48 h
[5] = system: NCI-H23; assay: Growth inhibition of human NCI-H23 cells after 48 hrs by sulforhodamine B assay; settings: NCI-H23, 48 h
[6] = system: A549; assay: Growth inhibition of human A549 cells after 48 hrs by sulforhodamine B assay; settings: A549, 48 h
[7] = system: HCT-116; assay: Growth inhibition of human HCT116 cells after 48 hrs by sulforhodamine B assay; settings: HCT-116, 48 h
[8] = system: HT-29; assay: Growth inhibition of human HT-29 cells after 48 hrs by sulforhodamine B assay; settings: HT-29, 48 h
[9] = system: SW-620; assay: Growth inhibition of human SW620 cells after 48 hrs by sulforhodamine B assay; settings: SW-620, 48 h
[10] = system: SF-539; assay: Growth inhibition of human SF539 cells after 48 hrs by sulforhodamine B assay; settings: SF-539, 48 h
[11] = system: U-251; assay: Growth inhibition of human U251 cells after 48 hrs by sulforhodamine B assay; settings: U-251, 48 h
[12] = system: Malme-3M; assay: Growth inhibition of human MALME-3M cells after 48 hrs by sulforhodamine B assay
[13] = system: MDA-MB-435; assay: Growth inhibition of human MDA-MB-435 cells after 48 hrs by sulforhodamine B assay; settings: MDA-MB-435, 48 h
[14] = system: OVCAR-5; assay: Growth inhibition of human OVCAR5 cells after 48 hrs by sulforhodamine B assay; settings: OVCAR-5, 48 h
[15] = system: OVCAR-8; assay: Growth inhibition of human OVCAR8 cells after 48 hrs by sulforhodamine B assay; settings: OVCAR-8, 48 h
[16] = system: A498; assay: Growth inhibition of human A498 cells after 48 hrs by sulforhodamine B assay; settings: A498, 48 h
[17] = system: ACHN; assay: Growth inhibition of human ACHN cells after 48 hrs by sulforhodamine B assay
[18] = system: RXF 393; assay: Growth inhibition of human RXF393 cells after 48 hrs by sulforhodamine B assay; settings: RXF 393, 48 h
[19] = system: TK-10; assay: Growth inhibition of human TK10 cells after 48 hrs by sulforhodamine B assay; settings: TK-10, 48 h
[20] = system: UO-31; assay: Growth inhibition of human UO31 cells after 48 hrs by sulforhodamine B assay; settings: UO-31, 48 h
[21] = system: PC-3; assay: Growth inhibition of human PC3 cells after 48 hrs by sulforhodamine B assay; settings: PC-3, 48 h
[22] = system: DU-145; assay: Growth inhibition of human DU145 cells after 48 hrs by sulforhodamine B assay; settings: DU-145, 48 h
[23] = system: MCF7; assay: Growth inhibition of human MCF7 cells after 48 hrs by sulforhodamine B assay; settings: MCF7, 48 h
[24] = system: MDA-MB-231; assay: Growth inhibition of human MDA-MB-231/ATCC cells after 48 hrs by sulforhodamine B assay; settings: MDA-MB-231, 48 h
[25] = Growth inhibition of human Hs 578T cells after 48 hrs by sulforhodamine B assay
[26] = system: BT-549; assay: Growth inhibition of human BT549 cells after 48 hrs by sulforhodamine B assay; settings: BT-549, 48 h
[27] = system: MDA-MB-468; assay: Growth inhibition of human MDA-MB-468 cells after 48 hrs by sulforhodamine B assay; settings: MDA-MB-468, 48 h
[28] = system: SR; assay: Growth inhibition of human SR cells after 48 hrs by sulforhodamine B assay
[29] = system: ACHN; assay: Cytotoxicity against human ACHN cells assessed as cell growth at 10 uM after 48 hrs by sulforhodamine B assay relative to control; settings: read-out: Activity
In short: (§1)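 Compounds went through the NCI 60 cell-line screen, whose current protocol tests first at a single dose.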

[30] = system: MCF7; assay: Cytotoxicity against human MCF7 cells assessed as cell growth at 10 uM after 48 hrs by sulforhodamine B assay relative to control; settings: MCF7, 48 h, read-out: Activity; in short: as §1
[31] = system: RPMI-8226; assay: Cytotoxicity against human RPMI8226 cells assessed as cell growth at 10 uM after 48 hrs by sulforhodamine B assay relative to control; settings: RPMI-8226, 48 h, read-out: Activity; in short: as §1
[32] = system: HOP-62; assay: Cytotoxicity against human HOP62 cells assessed as cell growth at 10 uM after 48 hrs by sulforhodamine B assay relative to control; settings: HOP-62, 48 h, read-out: Activity; in short: as §1
[33] = system: OVCAR-5; assay: Cytotoxicity against human OVCAR5 cells assessed as cell growth at 10 uM after 48 hrs by sulforhodamine B assay relative to control; settings: OVCAR-5, 48 h, read-out: Activity; in short: as §1
[34] = read-out: pLC50 (the source's name) (converted)

For `COc1cc(/C=C/c2cc(O)c3c(c2)C[C@@H]2C(C)(C)[C@H](O)CC[C@@]2(C)O3)cc(O)c1C/C=C(\C)CCC=C(C)C`, the GI50 [1] was 120 nM, the LC50 [1] was 100 µM and the TGI ([1]; read-out: pTGI (converted)) was 4.37 µM. The GI50 [2] was 33.9 nM, the LC50 [2] was 100 µM and the TGI ([2]; read-out: pTGI (converted)) was 245 nM. For the same compound, the GI50 [3] was 479 nM, the LC50 [3] was 30.2 µM and the TGI ([3]; read-out: pTGI (converted)) was 8.13 µM. The GI50 [4] was 2290 nM, the LC50 [4] was 50.1 µM and the TGI ([4]; read-out: pTGI (converted)) was 6.61 µM. The GI50 [5] was 1510 nM, the LC50 [5] was 26.3 µM and the TGI ([5]; read-out: pTGI (converted)) was 4.47 µM. For the same compound, the LC50 [6] was 40.7 µM, the GI50 ([6]; read-out: GI50) was 720 nM and the GI50 ([6]; read-out: pGI50 (converted)) was 955 nM. For the same compound, the TGI ([6]; read-out: pTGI (converted)) was 10.7 µM, the GI50 [7] was 603 nM and the LC50 [7] was 6.31 µM. The TGI ([7]; read-out: pTGI (converted)) was 2340 nM, the GI50 [8] was 1230 nM and the LC50 (concentration killing 50% of cells) [8] was 27.5 µM. The TGI ([8]; read-out: pTGI (converted)) was 4.9 µM, the GI50 [9] was 331 nM and the LC50 [9] was 5.13 µM. It also gave a TGI ([9]; read-out: pTGI (converted)) of 1580 nM, a GI50 [10] of 52.5 nM and an LC50 [10] of 6.92 µM. It also gave a TGI ([10]; read-out: pTGI (converted)) of 1660 nM, a GI50 [11] of 75.9 nM and an LC50 [11] of 10.7 µM. For the same compound, the TGI ([11]; read-out: pTGI (converted)) was 2630 nM, the GI50 [12] was 1950 nM and the LC50 [12] was 30.9 µM. The TGI ([12]; read-out: pTGI (converted)) was 5.13 µM, the GI50 [13] was 794 nM and the LC50 [13] was 34.7 µM. For the same compound, the TGI ([13]; read-out: pTGI (converted)) was 5.01 µM, the GI50 [14] was 2510 nM and the LC50 [14] was 45.7 µM. It also gave a TGI ([14]; read-out: pTGI (converted)) of 13.2 µM, a GI50 [15] of 2820 nM and an LC50 [15] of 51.3 µM. The TGI ([15]; read-out: pTGI (converted)) was 12.6 µM, the GI50 [16] was 117 nM and the LC50 [16] was 12 µM. It also gave a TGI ([16]; read-out: pTGI (converted)) of 2450 nM, a GI50 [17] of 1780 nM and an LC50 [17] of 36.3 µM. The TGI ([17]; read-out: pTGI (converted)) was 12 µM, the GI50 [18] was under 10 nM and the LC50 (50% lethal concentration) [18] was 4.37 µM. For the same compound, the TGI ([18]; read-out: pTGI (converted)) was 55 nM, the GI50 [19] was 2190 nM and the LC50 [19] was 41.7 µM. For the same compound, the TGI ([19]; read-out: pTGI (converted)) was 8.91 µM, the GI50 [20] was 178 nM and the LC50 [20] was 37.2 µM. The TGI ([20]; read-out: pTGI (converted)) was 11.5 µM, the GI50 [21] was 372 nM and the CC50 [21, 34] was 41.7 µM. It also gave a TGI ([21]; read-out: pTGI (converted)) of 5.25 µM, a GI50 [22] of 2000 nM and an LC50 [22] of 77.6 µM. For the same compound, the TGI ([22]; read-out: pTGI (converted)) was 11.7 µM, the GI50 [23] was 309 nM and the LC50 [23] was 29.5 µM. It also gave a TGI ([23]; read-out: pTGI (converted)) of 3.47 µM, a GI50 [24] of 1200 nM and a CC50 [24, 34] of 8.13 µM. The TGI ([24]; read-out: pTGI (converted)) was 2880 nM, the GI50 [25] was 37.1 nM and the CC50 [25, 34] was 26.9 µM. The TGI ([25]; read-out: pTGI (converted)) was 776 nM, the GI50 [26] was 275 nM and the LC50 [26] was 69.2 µM. For the same compound, the TGI ([26]; read-out: pTGI (converted)) was 12 µM, the GI50 [27] was 1100 nM and the LC50 [27] was 9.12 µM. For the same compound, the TGI ([27]; read-out: pTGI (converted)) was 3.16 µM, the GI50 [28] was 288 nM and the LC50 [28] was 100 µM. For the same compound, the TGI ([28]; read-out: pTGI (converted)) was 4.07 µM.
`COCc1cc(/C=C/c2cc(O)c(C/C=C(\C)CCC=C(C)C)c(OC)c2)cc2c1O[C@]1(C)CC[C@@H](O)C(C)(C)[C@H]1C2` gave a growth at 10 µM [29] of 103%, a growth at 10 µM [30] of 103% and a growth at 10 µM [31] of 65.9%. The growth at 10 µM [32] was 127% and the growth at 10 µM [33] was 114%.
`COc1cc(/C=C/c2cc(Br)c3c(c2)C[C@@H]2C(C)(C)[C@H](O)CC[C@@]2(C)O3)cc(O)c1C/C=C(\C)CCC=C(C)C` showed a growth at 10 µM [29] of 104%, a growth at 10 µM [30] of 102% and a growth at 10 µM [31] of 75%. The growth at 10 µM [32] was 113% and the growth at 10 µM [33] was 105%.
